Data set [1] in a line: Apparent permeability across bovine cornea assessed as lag time of permeation by UV-visible spectrophotometer. The note with it: cattle. The data set is classed as ADME, tissue-based, Bos taurus. Put shortly:
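Fresh bovine cornea, taken within 1 h of sacrifice with lens and iris removed, was mounted in a side-by-side perfusion cell. Donor held 7 mL of drug in 0.01 M methanolic phosphate buffer, pH 7. Receptor was sampled 1 mL every 15 min for 3 h and replaced with buffer pre-equilibrated at 37 °C. Drug was quantified by UV-vis absorbance. Lag time is the time to reach a steady concentration gradient across the membrane.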

Data set [2] in a line: Acute toxicity in po dosed Wistar albino mouse assessed as mortality after 24 hrs by Karber's arithmetical method. Format: organism-based. The note with it: in vivo. The essentials: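 Wistar albino mice of either sex, six per group; compounds given orally by gavage as suspension in 1% carboxymethyl cellulose at 100, 200, 400, 800 or 1000 mg/kg. Mortality recorded over 24 h; LD50 calculated by Karber's arithmetical method.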

Data set [3] has as its system Rattus norvegicus. The data set is described as follows: Antiinflammatory activity in Wistar albino rat assessed as reduction in formalin-induced paw edema volume at 40 mg/kg, po administered 30 mins prior to formalin challenge measured after 30 mins by plethysmography. Format: functional. Also on record: scale not given: the % may be the effect or the level left. Put shortly: (§1)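 Wistar albino rats received the compound orally as a suspension in 1% carboxymethyl cellulose, 30 min before subplantar formalin (0.1 mL of 1% w/v). Paw volume was read by plethysmography at 30, 60, 90 and 120 min after formalin and expressed as % reduction of edema. Significance was tested by Student's t-test.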

The subject of data set [4] is Rattus norvegicus. The data set is described as follows: Antiinflammatory activity in Wistar albino rat assessed as reduction in formalin-induced paw edema volume at 40 mg/kg, po administered 30 mins prior to formalin challenge measured after 90 mins by plethysmography. Format: functional. Also on record: scale not given: the % may be the effect or the level left. Put shortly: as §1

Data set [5] has as its system Rattus norvegicus. The experiment in a line: Antiinflammatory activity in Wistar albino rat assessed as reduction in formalin-induced paw edema volume at 40 mg/kg, po administered 30 mins prior to formalin challenge measured after 60 mins by plethysmography. Format: functional. Also on record: scale not given: the % may be the effect or the level left. Put shortly:
as §1

In data set [6] the test system is Mus musculus. The data set is described as follows: Analgesic activity in Wistar albino mouse assessed as protection against acetic acid-induced writhing at 40 mg/kg, po administered 30 mins prior to acetic acid challenge measured after 30 mins. The data set is classed as functional. Put shortly:
(§2)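 Wistar albino mice of either sex were dosed orally by gavage with a suspension in 1% carboxymethyl cellulose, 30 min before the writhing agent (0.6% v/v aqueous acetic acid, 1 mL/100 g). Writhings were counted over 30 min and expressed as percentage protection. Significance was tested by Student's t-test.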

Data set [7] deals with Rattus norvegicus. The experiment in a line: Antiinflammatory activity in Wistar albino rat assessed as reduction in formalin-induced paw edema volume at 40 mg/kg, po administered 30 mins prior to formalin challenge measured after 120 mins by plethysmography. The data set is classed as functional. Also on record: scale not given: the % may be the effect or the level left. Put shortly:
as §1

The subject of data set [8] is Mus musculus. The data set is described as follows: Analgesic activity in Wistar albino mouse assessed as protection against acetic acid-induced writhing at 20 mg/kg, po administered 30 mins prior to acetic acid challenge measured after 30 mins. Format: functional. The essentials: as §2
Background: In writhing tests, fewer writhes than in controls are read as antinociception.

Data set [9] deals with Rattus norvegicus. The experiment in a line: Antiinflammatory activity in Wistar albino rat assessed as reduction in formalin-induced paw edema volume at 200 mg/kg, po administered 30 mins prior to formalin challenge measured after 90 mins by plethysmography. The data set is classed as functional. Also on record: scale not given: the % may be the effect or the level left. The essentials: as §1

Data set [10] has as its system Mus musculus. The experiment in a line: Analgesic activity in Wistar albino mouse assessed as protection against acetic acid-induced writhing at 200 mg/kg, po administered 30 mins prior to acetic acid challenge measured after 30 mins. The data set is classed as functional. Put shortly:
as §2

In data set [11] the test system is Rattus norvegicus. The experiment in a line: Antiinflammatory activity in Wistar albino rat assessed as reduction in formalin-induced paw edema volume at 200 mg/kg, po administered 30 mins prior to formalin challenge measured after 120 mins by plethysmography. Format: functional. Also on record: scale not given: the % may be the effect or the level left. Put shortly:
as §1

The test system of data set [12] is Rattus norvegicus. The data set is described as follows: Antiinflammatory activity in Wistar albino rat assessed as reduction in formalin-induced paw edema volume at 200 mg/kg, po administered 30 mins prior to formalin challenge measured after 30 mins by plethysmography. The data set is classed as functional. Also on record: scale not given: the % may be the effect or the level left. Put shortly: as §1

Data set [13] has as its system Mus musculus. The data set is described as follows: Analgesic activity in Wistar albino mouse assessed as protection against acetic acid-induced writhing at 100 mg/kg, po administered 30 mins prior to acetic acid challenge measured after 30 mins. The data set is classed as functional. The essentials: as §2
The test system of data set [14] is Rattus norvegicus. The experiment in a line: Antiinflammatory activity in Wistar albino rat assessed as reduction in formalin-induced paw edema volume at 200 mg/kg, po administered 30 mins prior to formalin challenge measured after 60 mins by plethysmography. The data set is classed as functional. Also on record: scale not given: the % may be the effect or the level left. The essentials:
as §1

The test system of data set [15] is Rattus norvegicus. The data set is described as follows: Antiinflammatory activity in Wistar albino rat assessed as reduction in formalin-induced paw edema volume at 50 mg/kg, po administered 30 mins prior to formalin challenge measured after 60 mins by plethysmography. The data set is classed as functional. Also on record: scale not given: the % may be the effect or the level left. Put shortly: (§3)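 Standard-drug arm, given orally to Wistar albino rats 30 min before subplantar formalin (0.1 mL of 1% w/v). Paw volumes were measured by plethysmography at 30, 60, 90 and 120 min post-formalin and expressed as % reduction of edema.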

The subject of data set [16] is Rattus norvegicus. The data set is described as follows: Antiinflammatory activity in Wistar albino rat assessed as reduction in formalin-induced paw edema volume at 50 mg/kg, po administered 30 mins prior to formalin challenge measured after 30 mins by plethysmography. Format: functional. Also on record: scale not given: the % may be the effect or the level left. The essentials: as §3

The subject of data set [17] is Rattus norvegicus. The experiment in a line: Antiinflammatory activity in Wistar albino rat assessed as reduction in formalin-induced paw edema volume at 50 mg/kg, po administered 30 mins prior to formalin challenge measured after 120 mins by plethysmography. Format: functional. Also on record: scale not given: the % may be the effect or the level left. Put shortly:
as §3

For data set [18], the system named is Rattus norvegicus. The experiment in a line: Antiinflammatory activity in Wistar albino rat assessed as reduction in formalin-induced paw edema volume at 50 mg/kg, po administered 30 mins prior to formalin challenge measured after 90 mins by plethysmography. Format: functional. Also on record: scale not given: the % may be the effect or the level left. The essentials:
as §3

Bounds are passed on as bounds.

Take `Cc1nc2ccccc2[nH]1`: the Tlag in [1] is given as 11.68 min.

Consider `C(=C\c1nc2ccccc2[nH]1)/c1ccccc1`, for which the Tlag in data set [1] was found to be 9.57 min.

One may read the LD50 as the dose expected to kill half of the subjects tested. For `C(=C\c1nc2ccccc2n1CN1CCCCC1)/c1ccccc1`, in data set [2], the LD50 at 24 h turned out to be 180 mg/kg. Moreover, the Activity in data set [3] is recorded as 48%; in [4], 59%; in data set [5], 56%; in data set [6], 43.8%; in data set [7] it was 62%; in [8] it was 29.56%. Further, the Tlag in [1] was 4.51 min.

As for `CN(C)Cn1cnc2ccccc21`, the Activity in data set [9] came to 64%; in data set [10], 31.4%; in [11], 53%; in data set [12], 48%; in [13], 25.87%; in data set [14] it was 51%. In [2], the LD50 at 24 h is over 1000 mg/kg. For the same compound, in [1], the Tlag amounted to 15.31 min.

Take `CCN(CC)Cn1c(/C=C/c2ccccc2)nc2ccccc21`: in data set [2], the LD50 at 24 h was determined as 175 mg/kg. The Activity in data set [3] is recorded as 20%; in [4], 51%; in data set [5], 50%; in data set [6], 47.49%; in data set [7] it was 56%; in data set [8] it was 32.2%. Further, in data set [1], the Tlag came out at 4.9 min.

For the compound `CCN(CC)Cn1cnc2ccccc21`, the Activity was 63% in [9]; 43.8% in [10]; 61% in data set [11]; 28% in data set [12]; 11.35% in data set [13]; 59% in [14]. Also, the LD50 at 24 h in data set [2] was over 1000 mg/kg. The Tlag in data set [1] turned out to be 16.79 min.

Regarding `C(=C\c1nc2ccccc2n1CN1CCOCC1)/c1ccccc1`, the LD50 at 24 h in data set [2] was 200 mg/kg. Moreover, the Activity in data set [3] turned out to be 52%; in data set [4], 74%; in [5] it was 59%; in data set [6] it was 27.45%; in data set [7] it was 70%; in data set [8] it was 20.58%. Further, in [1], the Tlag is 7.33 min.

For `CC(=O)Nc1ccc(O)cc1` [ACETAMINOPHEN], the Activity in data set [13] is 47.76%. Besides, the Tlag in [1] came to 1.55 min.

Turning to `c1ccc2[nH]cnc2c1` [BENZIMIDAZOLE], the Tlag in data set [1] is given as 18.81 min.

With `O=C(O)Cc1ccccc1Nc1c(Cl)cccc1Cl` [DICLOFENAC], the Activity stood at 65% in [15], 48% in data set [16], 65% in data set [17] and 64% in data set [18]. Besides, the Tlag in [1] was 3.36 min.

These data come from ChEMBL document CHEMBL1137677, “Synthesis, pharmacological screening, quantum chemical and in vitro permeability studies of N-Mannich bases of benzimidazoles through bovine cornea” (Eur J Med Chem, 2009).
